Each structure is given as a SMILES string. pIC50: −log10 of the molar value.

Results on three molecules are retold here after ChEMBL document CHEMBL5104115, “Design, synthesis of novel triptolide-glucose conjugates targeting glucose Transporter-1 and their selective antitumor effect” (Eur J Med Chem, 2022).

One data set concerns SW-620. As to the kind of experiment: Cytotoxicity against human SW-620 cells incubated for 72 hrs by MTT assay. Type of data set: functional, cell-based. As to conditions: SW-620, 72 h. In outline: (§1)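 Cells seeded at 4000/well, incubated overnight, then exposed to a range of concentrations, or DMSO vehicle, for 72 h. MTT (5 mg/mL solution) added for 4 h and formazan dissolved in DMSO. Absorbance read at 570 nm, and IC50 derived from the curves. Tumor lines were grown in RPMI 1640; HUVEC, HaCaT and LO2 were grown in DMEM, each with 10% FBS at 37 °C and 5% CO2.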

Another data set relates to MDA-MB-231. As to the kind of experiment: Cytotoxicity against human MDA-MB-231 cells incubated for 72 hrs by MTT assay. Type of data set: functional, cell-based. The following applies: MDA-MB-231, 72 h. In outline: as §1
(Tetrazolium dyes change colour on reduction, which living cells bring about.)

A further data set has as its system HCT-116. As to the kind of experiment: Cytotoxicity against human HCT-116 cells incubated for 72 hrs by MTT assay. Type of data set: functional, cell-based. The following applies: HCT-116, 72 h. In outline:
as §1

Another data set relates to HT-29. As to the kind of experiment: Cytotoxicity against human HT-29 cells incubated for 72 hrs by MTT assay. It is filed as functional, cell-based. The following applies: HT-29, 72 h. In outline:
as §1

The subject of another data set is NCI-H460. Kind of data set: Cytotoxicity against human NCI-H460 cells incubated for 72 hrs by MTT assay. Type of data set: functional, cell-based. As to conditions: NCI-H460, 72 h. The procedure, abridged: as §1
For another data set, the system named is NCI-H1975. Kind of data set: Cytotoxicity against human NCI-H1975 cells incubated for 72 hrs by MTT assay. Type of data set: functional, cell-based. As to conditions: NCI-H1975, 72 h. In outline: as §1
Data set [1] is described as follows: Cytotoxicity against HUVEC incubated for 72 hrs by MTT assay. It is filed as toxicity, cell-based. As to conditions: human, HUVEC cells. The procedure, abridged: as §1
Data set [2] in a line: Cytotoxicity against human L02 cells incubated for 72 hrs by MTT assay. Type of data set: toxicity, cell-based. The procedure, abridged:
as §1

Data set [3] in a line: Cytotoxicity against human HaCaT cells incubated for 72 hrs by MTT assay. Type of data set: toxicity, cell-based. The procedure, abridged:
as §1

Data set [4] can be described thus: Octanol-water partition coefficient, logD of the compound in PBS at pH 7.4 by liquid chromatography based mass spectrometric analysis. Type of data set: physicochemical. In outline:
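Shake-flask method: 3.0 mg compound dissolved in PBS-saturated n-octanol and rotated 24 h at room temperature. The octanol phase was then mixed with octanol-saturated PBS, rotated another 24 h and centrifuged. Both phases quantified by LC-MS against a standard curve, and log P = log(C octanol/C water).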

A word on the pIC50: it is the IC50 on a negative log10 scale, so that one unit is a factor of ten. Low readings indicate a large IC50, high ones a small IC50. By IC50 is commonly meant the concentration needed to halve the response being measured. In the case of `CC(C)[C@]12O[C@H]1[C@@H]1O[C@]13[C@]1(O[C@H]1C[C@H]1C4=C(CC[C@@]13C)C(=O)OC4)[C@@H]2OC(=O)CCC(=O)OC[C@H]1OC(O)[C@H](O)[C@@H](O)[C@@H]1O` (some centres undefined), the pIC50 in the data set on SW-620 is 5.28; in the data set on MDA-MB-231 it was 5.18; in the data set with HCT-116, 5.64; with HT-29 it was 5.37; with NCI-H460, 5.97; with NCI-H1975, 5.94. Also, the IC50 at 72 h amounted to 2020 nM in data set [1], 1420 nM in [2] and 3900 nM in data set [3].
One may read the logD as lipophilicity at a set pH, counting ionised and neutral species. `CC(C)[C@]12O[C@H]1[C@@H]1O[C@]13[C@]1(O[C@H]1C[C@H]1C4=C(CC[C@@]13C)C(=O)OC4)[C@@H]2OC(=O)CCC(=O)O[C@H]1[C@H](O)[C@@H](CO)OC(O)[C@@H]1O` (some centres undefined) yielded a logD in [4] of -0.772. Besides, the pIC50 in the data set with SW-620 is 5.59; in the data set on MDA-MB-231, 5.61; in the data set on HCT-116 it was 5.57; with HT-29, 5.29; in the data set on NCI-H460 it was 5.79; in the data set on NCI-H1975, 5.66. In addition, the IC50 at 72 h in data set [1] came to 4930 nM; in data set [2] it was 1380 nM; in data set [3] it was 4830 nM.
`CC(C)[C@]12O[C@H]1[C@@H]1O[C@]13[C@]1(O[C@H]1C[C@H]1C4=C(CC[C@@]13C)C(=O)OC4)[C@@H]2OC(=O)CCC(=O)O[C@@H]1O[C@H](CO)[C@@H](O)[C@H](O)[C@H]1O` came in with a logD in data set [4] of -0.558. Besides, the pIC50 is 5.26 in the data set on SW-620; 5.64 in the data set on MDA-MB-231; 5.63 in the data set with HCT-116; 5.54 in the data set on HT-29; 5.57 in the data set with NCI-H460; 5.73 in the data set on NCI-H1975. In addition, the figures for the IC50 at 72 h in data set [1], in [2] and in [3] were 8140 nM, 1380 nM and 1630 nM, respectively.
